Measurements published in ChEMBL document CHEMBL1141231, “Discovery and development of a new class of potent, selective, orally active oxytocin receptor antagonists” (J Med Chem, 2005).
pIC50, pKi: −log10 of the molar value. ≈ marks a conversion by molar mass, not a printed value. Where a SMILES comes first, the peptide text is derived from it. Bridges are numbered along the chain shown (N, C = ends). [ ]: non-standard residue; d: D form. Orn = NCCC[C@H](N)C(=O)O; Mpa = O=C(O)CCS

Assays:
[1] = target: T1, Oxytocin receptor (Homo sapiens) (UniProt P30559); test: Displacement of [125I]OVTA antagonist from human oxytocin receptor expressed in HEK293-EBNA cells at 10 uM; format: cell-based
T1 sequence (whole entry): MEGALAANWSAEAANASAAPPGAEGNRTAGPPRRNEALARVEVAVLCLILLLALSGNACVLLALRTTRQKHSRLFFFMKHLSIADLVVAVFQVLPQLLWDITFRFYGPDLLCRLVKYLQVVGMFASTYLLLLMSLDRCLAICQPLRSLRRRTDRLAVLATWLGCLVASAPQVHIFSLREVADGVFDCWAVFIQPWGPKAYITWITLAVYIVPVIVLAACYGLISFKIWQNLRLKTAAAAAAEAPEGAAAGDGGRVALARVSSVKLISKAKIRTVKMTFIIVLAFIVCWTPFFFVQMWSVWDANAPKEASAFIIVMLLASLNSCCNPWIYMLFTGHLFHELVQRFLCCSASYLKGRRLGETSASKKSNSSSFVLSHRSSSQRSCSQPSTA

Vasopressin V1a receptor [2] = target: T2, Vasopressin V1a receptor (Homo sapiens, UniProt P37288); details: HEK293-EBNA, at 10 µM
Target sequence in this assay (P37288 whole entry, looked up): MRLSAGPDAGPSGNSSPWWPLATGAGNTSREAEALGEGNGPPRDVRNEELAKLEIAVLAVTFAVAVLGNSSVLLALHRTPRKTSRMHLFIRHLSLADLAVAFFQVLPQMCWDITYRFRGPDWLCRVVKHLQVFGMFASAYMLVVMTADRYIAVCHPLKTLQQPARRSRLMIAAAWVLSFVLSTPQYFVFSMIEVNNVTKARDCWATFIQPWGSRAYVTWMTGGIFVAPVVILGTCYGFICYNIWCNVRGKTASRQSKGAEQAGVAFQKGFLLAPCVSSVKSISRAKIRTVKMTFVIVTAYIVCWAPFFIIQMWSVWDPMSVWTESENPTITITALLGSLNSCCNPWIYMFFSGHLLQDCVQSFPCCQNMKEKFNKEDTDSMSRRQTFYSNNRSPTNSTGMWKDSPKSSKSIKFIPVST

[3] = target: T3, Oxytocin receptor (Rattus norvegicus) (UniProt P70536); test: Inhibition of oxytocin-induced uterine contractions in nonpregnant rats administered at 10 mg/kg, iv; format: functional, organism-based; parameters: dose 10 mg/kg
T3 sequence (whole entry): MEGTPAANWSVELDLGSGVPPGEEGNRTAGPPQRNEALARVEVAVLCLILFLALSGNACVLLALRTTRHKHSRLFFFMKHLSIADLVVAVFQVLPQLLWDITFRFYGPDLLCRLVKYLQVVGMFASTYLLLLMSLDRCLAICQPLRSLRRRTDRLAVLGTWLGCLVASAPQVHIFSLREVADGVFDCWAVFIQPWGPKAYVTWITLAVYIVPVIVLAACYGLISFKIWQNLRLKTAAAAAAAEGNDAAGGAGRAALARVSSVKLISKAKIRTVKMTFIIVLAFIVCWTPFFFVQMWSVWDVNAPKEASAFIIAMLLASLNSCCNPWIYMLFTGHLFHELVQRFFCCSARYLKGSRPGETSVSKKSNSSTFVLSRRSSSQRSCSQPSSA
Procedure, shortened: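 Anaesthetized nonpregnant rats; compound given as a solution by iv infusion in NP3S, PEG/saline or saline. Uterine intraluminal pressure AUC is read relative to the third OT injection. Inhibition is taken versus vehicle values at 5 min after OT administration.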

Homo sapiens = organism: Homo sapiens; test: Selectivity for human vasopressin V1a receptor over human oxytocin receptor
[4] = target: T3, Oxytocin receptor (Rattus norvegicus); test: In vivo efficacy against oxytocin-induced uterine contractions in nonpregnant rats administered iv; format: functional, organism-based
Procedure, shortened: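 Anaesthetized nonpregnant rats; compound given as a solution by iv infusion in NP3S, PEG/saline or saline. Contractions read as AUC of intraluminal uterine pressure over 35 min, relative to the third OT injection, and expressed as % inhibition versus a vehicle group. ED50 is taken from a dose-response curve of peak inhibition values.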

[5] = Solubility in saline; format: physicochemical
[6] = Solubility in aqueous medium; format: physicochemical
Liver microsomes = test: Stability of compound in presence of human liver microsomes; format: ADME, Microsome
Procedure, shortened: (§1)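 Liver microsomes (human or rat) at final […] in 0.1 M phosphate pH 7.4 with compound at final 40 µM (1% DMSO), preincubated at 37 °C; reaction started with 1 mM NADPH; stopped with cold acetonitrile at 0, 20 and 60 min.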

Oxytocin receptor [7] = target: T4, Oxytocin receptor (Homo sapiens, UniProt P30559); test: biochemical; format: cell-based, HEK293-EBNA
T4 sequence (P30559 whole entry): T1 sequence (whole entry)

Oxytocin receptor [8] = target: T5, Oxytocin receptor (Rattus norvegicus, UniProt P70536); test: Displacement of [125I]OVTA antagonist from rat oxytocin receptor expressed in HEK293-EBNA cells; format: cell-based
T5 sequence (P70536 whole entry): T3 sequence (whole entry)

[9] = Inhibitory activity against cytochrome P450; format: ADME
Procedure, shortened: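 Baculovirus/insect-cell expressed CYP isoforms incubated with compound at several concentrations in 1% DMSO plus isoform-specific fluorogenic substrate; fluorescence after a fixed reaction time used to compute % inhibition and IC50.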

[10] = Stability of compound in presence of rat liver microsomes; format: ADME; procedure, shortened: as §1
Vasopressin V1a receptor [11] = target: T2, Vasopressin V1a receptor; test: Displacement of [125I]LVA antagonist from human vasopressin 1a receptor expressed in HEK293-EBNA cells; format: cell-based
Target sequence in this assay (P37288 whole entry): as the sequence (P37288 whole entry, looked up) above

Oxytocin receptor [12] = target: T4, Oxytocin receptor; test: Inhibitory activity against human Oxytocin induced intracellular Calcium mobilization in human Oxytocin receptor transfected HEK293-EBNA cells; format: functional, cell-based
[13] = target: T3, Oxytocin receptor (Rattus norvegicus); test: Inhibition of oxytocin-induced uterine contractions in nonpregnant rats administered at 30 mg/kg, po; format: functional, organism-based; parameters: dose 30 mg/kg
Procedure, shortened: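 Anaesthetized nonpregnant rats dosed orally by esophagus cannulation with a solution in NP3S, PEG/saline or saline. Uterine intraluminal pressure AUC is read versus vehicle. The value is the maximum inhibition within a 3 h interval after OT administration.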

[14] = aqueous medium, read-out: Solubility

CCOc1ccc(S(=O)(=O)N(CC(=O)OC)c2ccc(C)cc2)cc1
inhibition [1]: < 50% | inhibition (Vasopressin V1a receptor [2]): < 50%

CCOc1ccc(S(=O)(=O)N(CC(=O)N/N=C2\C(=O)Nc3ccccc32)c2ccc(C)cc2)cc1
inhibition [3]: 49.9% | Ratio Ki (Homo sapiens): 100 | ED50 [4]: 10 mg/kg

CN(C)CCCOc1ccc(S(=O)(=O)N(CC(=O)/N=N/c2c(O)[nH]c3ccccc23)c2ccc(Cl)cc2)cc1.Cl
solubility [5]: 7 µg/mL | solubility [6, 14]: 180 µg/mL

CN(C)CCCOc1ccc(S(=O)(=O)N(CC(=O)N/N=C2\C(=O)NC(=O)c3ccccc32)c2ccc(Cl)cc2)cc1
inhibition [3]: 39.8% | MET (Liver microsomes): 91% | pKi (Oxytocin receptor [7]): 8.80 | Ratio Ki (Homo sapiens): 456 | pKi (Oxytocin receptor [8]): 8.57 | solubility [5]: 2 µg/mL (≈ 3.34 µM) | solubility [6, 14]: 580 µg/mL (≈ 970 µM) | pIC50 [9]: < 6.00 | metabolised [10]: 89% | pKi (Vasopressin V1a receptor [11]): 6.14 | pIC50 (Oxytocin receptor [12]): 7.82

CN(C)CCCNC(=O)CCc1ccc(S(=O)(=O)N(CC(=O)/N=N/c2c(O)[nH]c3ccccc23)c2ccc(Cl)cc2)cc1.O=C(O)/C=C/C(=O)O
solubility [5]: 10000 µg/mL | solubility [6, 14]: 20000 µg/mL

O=C(CN(c1ccc(Cl)cc1)S(=O)(=O)c1ccccc1)N/N=C/c1ccccc1O
pKi (Oxytocin receptor [7]): 7.17 | inhibition (Vasopressin V1a receptor [2]): < 50%

Cc1ccc(N(CC(=O)N/N=C/c2ccccc2Cl)S(=O)(=O)c2ccccc2)cc1
inhibition [1]: < 50% | inhibition (Vasopressin V1a receptor [2]): < 50%

CC(C)CCN(CC(=O)N1CCc2ccccc2C1)S(=O)(=O)c1ccccc1
inhibition [1]: < 50% | inhibition (Vasopressin V1a receptor [2]): < 50%

CCOc1ccc(S(=O)(=O)N(CC(=O)NN)c2ccc(C)cc2)cc1
inhibition [1]: < 50% | inhibition (Vasopressin V1a receptor [2]): < 50%

CN(C)CCCOc1ccc(S(=O)(=O)N(CC(=O)/N=N/c2c(O)[nH]c3ccncc23)c2ccc(Cl)cc2)cc1.O=C(O)C(F)(F)F
solubility [5]: 10000 µg/mL | solubility [6, 14]: 20000 µg/mL

O=C(CN(c1ccc(Cl)cc1)S(=O)(=O)c1ccccc1)Nc1ccccc1
inhibition [1]: < 50% | inhibition (Vasopressin V1a receptor [2]): < 50%

O=C(CCc1ccc(S(=O)(=O)N(CC(=O)N/N=C2\C(=O)Nc3ccccc32)c2ccc(Cl)cc2)cc1)NCCCO
pKi (Oxytocin receptor [7]): 9.05 | Ratio Ki (Homo sapiens): 102 | solubility [5]: < 1 µg/mL | solubility [6, 14]: < 1 µg/mL | pKi (Vasopressin V1a receptor [11]): 7.03

CN(C)CCCOc1ccc(S(=O)(=O)N(CC(=O)N/N=C2\C(=O)Nc3ccccc32)c2ccc(Cl)cc2)cc1
inhibition [3]: 67.4% | MET (Liver microsomes): 0% | pKi (Oxytocin receptor [7]): 8.96 | Ratio Ki (Homo sapiens): 59 | pKi (Oxytocin receptor [8]): 8.34 | pIC50 [9]: < 6.00 | metabolised [10]: 26% | pKi (Vasopressin V1a receptor [11]): 7.19 | pIC50 (Oxytocin receptor [12]): 7.85 | inhibition [13]: 22% | ED50 [4]: 7.5 mg/kg

CN(C)CCCNC(=O)CCc1ccc(S(=O)(=O)N(CC(=O)/N=N/c2c(O)[nH]c3ccccc23)c2ccc(Cl)cc2)cc1.O=C(O)C(F)(F)F
solubility [5]: < 1 µg/mL | solubility [6, 14]: 20000 µg/mL

CCOc1ccc(C[C@H]2NC(=O)CCSSC[C@@H](C(=O)N3CCC[C@H]3C(=O)N[C@@H](CCCN)C(=O)NCC(N)=O)NC(=O)[C@H](CC(N)=O)NC(=O)[C@H]([C@@H](C)O)NC(=O)[C@H]([C@@H](C)CC)NC2=O)cc1 [ATOSIBAN] ([Mpa][dY](Et)ITNCP[Orn]G-NH2; disulfide 1-6)
pKi (Oxytocin receptor [7]): 7.57 | pKi (Oxytocin receptor [8]): 7.12 | pKi (Vasopressin V1a receptor [11]): 9.20 | pIC50 (Oxytocin receptor [12]): 7.23

CN(C)CCCOc1ccc(S(=O)(=O)N(CC(=O)N/N=C2\C(=O)Nc3ccncc32)c2ccc(Cl)cc2)cc1
inhibition [3]: 23.8% | MET (Liver microsomes): 20% | pKi (Oxytocin receptor [7]): 6.94 | Ratio Ki (Homo sapiens): 5 | pKi (Oxytocin receptor [8]): 6.85 | pIC50 [9]: < 6.00 | metabolised [10]: 41% | pKi (Vasopressin V1a receptor [11]): 6.21 | pIC50 (Oxytocin receptor [12]): 6.08

Cc1ccc(N(CC(=O)N/N=C/c2ccccc2O)S(=O)(=O)c2ccccc2)cc1
pKi (Oxytocin receptor [7]): 7.17 | inhibition (Vasopressin V1a receptor [2]): < 50%

COc1ccc(N(CC(=O)Nc2cccc(Cl)c2C)S(=O)(=O)c2ccccc2)cc1Cl
inhibition [1]: < 50% | inhibition (Vasopressin V1a receptor [2]): < 50%

O=C(CN(CCc1ccccc1)S(=O)(=O)c1ccccc1)N1CCc2ccccc2C1
inhibition [1]: < 50% | inhibition (Vasopressin V1a receptor [2]): < 50%

Cc1ccc(N(CC(=O)N/N=C/c2ccccc2F)S(=O)(=O)c2ccccc2)cc1
inhibition [1]: < 50% | inhibition (Vasopressin V1a receptor [2]): < 50%

CCN(CC)C(=O)CN(c1ccc(OC)cc1)S(=O)(=O)c1ccccc1
inhibition [1]: < 50% | inhibition (Vasopressin V1a receptor [2]): < 50%

COc1ccccc1/C=N/NC(=O)CN(c1ccc(C)cc1)S(=O)(=O)c1ccccc1
inhibition [1]: < 50% | inhibition (Vasopressin V1a receptor [2]): < 50%

COc1ccc(S(=O)(=O)N(CC(=O)Nc2cccc(Cl)c2C)c2ccc(C)cc2)cc1OC
pKi (Oxytocin receptor [7]): 6.21 | inhibition (Vasopressin V1a receptor [2]): < 50%

Cl.O=C(CN(c1ccc(Cl)cc1)S(=O)(=O)c1ccc(OCCN2CCOCC2)cc1)/N=N/c1c(O)[nH]c2ccccc12
solubility [5]: 2.5 µg/mL | solubility [6, 14]: 127 µg/mL

O=C(CN(c1ccccc1)S(=O)(=O)c1ccccc1)N/N=C1\C(=O)Nc2ccccc21
pKi (Oxytocin receptor [7]): 7.05 | inhibition (Vasopressin V1a receptor [2]): < 50%

O=C(CN(c1ccc(Cl)cc1)S(=O)(=O)c1ccc(OCCN2CCOCC2)cc1)N/N=C1\C(=O)Nc2ccccc21
inhibition [3]: 43% | MET (Liver microsomes): 57% | pKi (Oxytocin receptor [7]): 9.05 | Ratio Ki (Homo sapiens): 148 | pKi (Oxytocin receptor [8]): 8.10 | pIC50 [9]: < 6.00 | metabolised [10]: 21% | pKi (Vasopressin V1a receptor [11]): 6.88 | inhibition [13]: 30% | ED50 [4]: 9.4 mg/kg

Cc1ccc(N(CC(=O)Nc2cccc(Cl)c2C)S(C)(=O)=O)cc1
inhibition [1]: < 50% | inhibition (Vasopressin V1a receptor [2]): < 50%

CNCCCC12CCC(c3ccccc31)c1ccccc12.Cl [MAPROTILINE HYDROCHLORIDE]
solubility [5]: 2 µg/mL | solubility ([6]; buffer): 580 µg/mL

CN(C)CCOc1ccc(S(=O)(=O)N(CC(=O)N/N=C2\C(=O)Nc3ccccc32)c2ccc(Cl)cc2)cc1
pKi (Oxytocin receptor [7]): 8.68 | Ratio Ki (Homo sapiens): 84 | pKi (Oxytocin receptor [8]): 7.82 | pKi (Vasopressin V1a receptor [11]): 6.75 | pIC50 (Oxytocin receptor [12]): 7.23

COCCOc1ccc(S(=O)(=O)N(CC(=O)N/N=C2\C(=O)Nc3ccccc32)c2ccc(Cl)cc2)cc1
pKi (Oxytocin receptor [7]): 8.15 | Ratio Ki (Homo sapiens): 171 | pKi (Oxytocin receptor [8]): 7.48 | solubility [5]: < 1 µg/mL | solubility [6, 14]: < 1 µg/mL | pKi (Vasopressin V1a receptor [11]): 5.93
